Consider 27 compounds from ChEMBL document CHEMBL4311996 (Bioorg Med Chem Lett, 2019).

pIC50: −log10 of the molar value.

In series [1] the test system is Vero. The series is described as follows: (§1) Cytotoxicity against African green monkey Vero cells assessed as reduction in cell viability. It is filed as cell-based. The settings on record: chlorocebus sabaeus, vero.
Series [2] relates to Middle East respiratory syndrome-related coronavirus. The series is described as follows: Antiviral activity against MERS-CoV KOR/KNIH/002_05_2015 infected in African green monkey Vero cells expressing viral spike protein by immunofluorescence assay. The class given is functional, organism-based. Particulars: KOR/KNIH/002_05_2015, Vero.
The nature of series [3]: as §1. It is filed as cell-based. Particulars: chlorocebus sabaeus, Vero cells.
The nature of series [4]: Cmax in rat at 5 mg/kg, po. Particulars: in vivo. It is filed as ADME, organism-based. On the set-up: dose 5 mg/kg, route oral. Summed up: (§2)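 Rats given single doses, 2 mg/kg intravenously or 5 mg/kg orally, with three animals per route (n = 3). Each parameter is taken from three determinations.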
Series [5] has as its system NIH3T3. The series is described as follows: Cytotoxicity against mouse NIH/3T3 cells assessed as reduction in cell viability. The class given is cell-based.
The nature of series [6]: AUC (0 to infinity) in rat at 2 mg/kg, iv. The settings on record: in vivo. It is filed as ADME, organism-based. On the set-up: dose 2 mg/kg, route intravenous, time infinity. Summed up:
as §2

The nature of series [7]: Oral bioavailability in rat at 5 mg/kg. The class given is ADME, organism-based. The settings on record: in vivo. Summed up: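 Rats dosed at 5 mg/kg p.o., with comparison i.v. dosing at 2 mg/kg; n = 3 per route, three determinations.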
A short description of series [8]: Metabolic stability in mouse microsomes assessed as parent compound remaining measured after 30 mins. The settings on record: read-out: Stability. The class given is ADME, Microsome.
Series [9] in a line: AUC (0 to 24 hrs) in rat at 2 mg/kg, iv. On the set-up: time < 24 hr, dose 2 mg/kg, route intravenous. The class given is ADME, organism-based. The settings on record: in vivo. The procedure, abridged: as §2
A short description of series [10]: Clearance in rat at 2 mg/kg, iv. It is filed as ADME, organism-based. The settings on record: in vivo. Summed up:
as §2

Series [11] in a line: Half life in rat at 2 mg/kg, iv. The class given is ADME, organism-based. Particulars: in vivo.
Series [12] deals with Voltage-gated inwardly rectifying potassium channel KCNH2 (Homo sapiens, UniProt Q12809). The series is described as follows: Binding affinity to human ERG.
Chain of Voltage-gated inwardly rectifying potassium channel KCNH2 (Q12809 whole entry): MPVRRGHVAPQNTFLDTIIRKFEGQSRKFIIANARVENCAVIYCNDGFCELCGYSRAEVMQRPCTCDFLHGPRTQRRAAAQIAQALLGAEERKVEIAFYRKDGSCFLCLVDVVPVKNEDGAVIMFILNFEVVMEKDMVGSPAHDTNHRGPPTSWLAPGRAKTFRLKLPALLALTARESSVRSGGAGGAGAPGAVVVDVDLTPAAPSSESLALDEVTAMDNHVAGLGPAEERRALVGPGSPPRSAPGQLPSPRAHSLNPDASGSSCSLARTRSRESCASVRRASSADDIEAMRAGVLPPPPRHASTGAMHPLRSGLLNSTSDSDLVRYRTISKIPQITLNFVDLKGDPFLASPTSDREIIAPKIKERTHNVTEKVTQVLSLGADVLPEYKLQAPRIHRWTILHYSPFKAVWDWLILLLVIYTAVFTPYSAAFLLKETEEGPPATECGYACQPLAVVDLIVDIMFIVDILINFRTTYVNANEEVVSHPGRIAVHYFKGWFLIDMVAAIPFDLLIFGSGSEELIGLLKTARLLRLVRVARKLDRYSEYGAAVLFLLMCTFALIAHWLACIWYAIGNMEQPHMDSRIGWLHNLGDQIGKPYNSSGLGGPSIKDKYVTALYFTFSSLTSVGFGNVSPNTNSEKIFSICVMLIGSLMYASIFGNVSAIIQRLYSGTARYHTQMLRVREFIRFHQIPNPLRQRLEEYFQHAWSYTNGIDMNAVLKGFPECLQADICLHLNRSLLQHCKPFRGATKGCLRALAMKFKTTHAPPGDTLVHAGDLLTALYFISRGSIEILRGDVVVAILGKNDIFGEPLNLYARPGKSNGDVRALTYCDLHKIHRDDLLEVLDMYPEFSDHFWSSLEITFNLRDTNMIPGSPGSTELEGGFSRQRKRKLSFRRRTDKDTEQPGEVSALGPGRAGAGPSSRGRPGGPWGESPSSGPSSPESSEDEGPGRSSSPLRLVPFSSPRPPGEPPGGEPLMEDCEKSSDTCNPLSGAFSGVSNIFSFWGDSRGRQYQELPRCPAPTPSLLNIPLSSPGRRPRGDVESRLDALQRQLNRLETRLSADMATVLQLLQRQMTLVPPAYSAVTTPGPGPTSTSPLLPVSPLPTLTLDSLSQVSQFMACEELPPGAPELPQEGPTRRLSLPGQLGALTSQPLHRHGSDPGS
Series [13] relates to L929. Description: Cytotoxicity against mouse L929 cells assessed as reduction in cell viability. It is filed as cell-based.
Series [14] has as its system HFL1. The series is described as follows: Cytotoxicity against human HFL1 cells assessed as reduction in cell viability. The class given is cell-based.
Series [15] is described as follows: Metabolic stability in human microsomes assessed as parent compound remaining measured after 30 mins. The class given is ADME, Microsome. The settings on record: read-out: Stability.
Series [16] in a line: Metabolic stability in rat microsomes assessed as parent compound remaining measured after 30 mins. The settings on record: read-out: Stability. The class given is ADME, Microsome.
The test system of series [17] is CHO-K1. The series is described as follows: Cytotoxicity against CHOK1 cells assessed as reduction in cell viability. It is filed as cell-based. Particulars: Cricetulus griseus.

The CC50 is the concentration giving 50% cytotoxicity. Broadly, the pIC50 is the IC50 on a negative log10 scale, so that one unit is a factor of ten. On to `CC(=O)c1c(Nc2ccc(Br)cc2)[nH]c2c(F)cc(F)cc2c1=O`, for which the CC50 in [1] was more than 25 µM. Besides, the pIC50 in [2] was 5.95.
With `CC(=O)c1c(Nc2ccc(F)c(F)c2F)[nH]c2c(F)cc(F)cc2c1=O`, the CC50 in [1] is more than 25 µM. The same compound showed a negative logarithm of the IC50 (pIC50) in [2] of 6.28.
Consider `CCCCNc1[nH]c2c(F)cc(F)cc2c(=O)c1C(C)=O`, for which, in series [1], the CC50 was more than 25 µM. This compound also showed a pIC50 in series [2] of less than 4.60.
Take `CC(=O)c1c(NCc2ccc(F)cc2)[nH]c2c(F)cc(F)cc2c1=O`: the CC50 in [1] is more than 25 µM. For the same compound, the negative logarithm of the IC50 (pIC50) in [2] is 4.75.
Turning to `CC(=O)c1c(OCc2ccc(Cl)c(Cl)c2)[nH]c2c(F)cc(F)cc2c1=O`, in series [1], the CC50 was more than 25 µM. Besides, the pIC50 in series [2] is 5.11.
For `CC(=O)c1c(Nc2ccc(Cl)cc2)[nH]c2c(F)cc(F)cc2c1=O`, the half-maximal cytotoxic concentration (CC50) in series [1] is more than 25 µM. The pIC50 in [2] is 5.84.
For the compound `COc1ccc(Nc2[nH]c3c(F)cc(F)cc3c(=O)c2C(C)=O)cc1`, the CC50 in [1] was more than 25 µM. Besides, in series [2], the negative logarithm of the IC50 (pIC50) was less than 4.60.
`CC(C)C(=O)c1c(Nc2ccc(F)cc2F)[nH]c2c(Cl)cc(Cl)c(Cl)c2c1=O`: the CC50 in series [3] is more than 25 µM. This compound also had a negative-log IC50 (pIC50) in series [2] of 6.89.
For `CC(=O)c1c(N2CCCCC2)[nH]c2c(F)cc(F)cc2c1=O`, the CC50 in series [1] is more than 25 µM. Also, the pIC50 in series [2] was less than 4.60.
As to `CC(C)C(=O)c1c(Nc2ccc(F)cc2F)[nH]c2c(F)cc(F)cc2c1=O`, the 50% cytotoxic concentration (CC50) in series [1] is more than 25 µM. Further, the pIC50 in [2] is 6.10.
For `CC(=O)c1c(N2CCOCC2)[nH]c2c(F)cc(F)cc2c1=O`, the CC50 in series [1] is more than 25 µM. In series [2], this compound showed a pIC50 of less than 4.60.
The like results for `CC(=O)c1c(NC(C)C)[nH]c2c(C(F)(F)F)cc(Cl)cc2c1=O` were, in that order, more than 25 µM and 6.11.
Compound `CC(=O)c1c(NC(C)C)[nH]c2c(C(C)C)cccc2c1=O` showed a negative logarithm of the IC50 (pIC50) in series [2] of less than 4.60.
The term Cmax denotes the highest concentration seen after dosing. As usually defined, the AUC(0-inf) is total exposure, with the tail of the curve extrapolated. As a reminder, the AUC is concentration integrated over time. For orientation: clearance means the rate of elimination divided by the concentration. As usually defined, the half-life is the time in which the quantity being followed falls by half. As to `CC(C)C(=O)c1c(Nc2ccc(F)c(F)c2F)[nH]c2c(F)cc(F)cc2c1=O`, the CC50 in [1] was more than 25 µM. This compound also showed a Cmax in [4] of 2320 ng/mL. Further, the pIC50 in series [5] is 4.18; in series [2], 7.07; in [12], 5.16; in series [13], 4.80; in series [14], 4.81; in [17], 5.16. Also, in [6], the AUC(0-inf) was determined as 28900 ng·h/mL. The F in series [7] is reported as 56%. Besides, the values for the remaining at 0.5 h in series [8], in series [15] and in series [16] were 35%, 52% and 44%, respectively. For the same compound, in series [9], the AUC is 28300 ng·h/mL. The compound also returned a clearance in [10] of 1.17 mL/min/kg. Further, in series [11], the half-life is 4.6 h.
For `CC(=O)c1c(Nc2ccc(F)cc2F)[nH]c2c(F)cc(Cl)cc2c1=O`, the CC50 in series [1] was more than 25 µM. For the same compound, the pIC50 in [2] was 6.01.
Compound `CC(C)Nc1[nH]c2c(C(F)(F)F)cc(Cl)cc2c(=O)c1C(=O)c1ccccc1` showed a negative-log IC50 (pIC50) in series [2] of less than 4.60.
For the compound `CC(C)C(=O)c1c(Nc2ccc(F)cc2F)[nH]c2c(C(F)(F)F)cc(Cl)cc2c1=O`, the cytotoxic concentration (CC50) in [1] came out at 7.3 µM. Moreover, in series [2], the pIC50 is 6.89.
With `CC(=O)c1c(NCc2ccc(F)cc2F)[nH]c2c(F)cc(F)cc2c1=O`, the CC50 in series [1] was more than 25 µM. The compound further showed a pIC50 in series [2] of 5.23.
For `CC(=O)c1c(Nc2ccc(F)cc2F)[nH]c2c(C(F)(F)F)cc(Cl)cc2c1=O`, the CC50 in series [1] was 7.3 µM. The pIC50 in series [2] is 6.82.
In the case of `CC(=O)c1c(Nc2ccc(F)cc2F)[nH]c2c(F)cc(F)cc2c1=O`, the 50% cytotoxic concentration (CC50) in [1] is more than 25 µM. Moreover, the pIC50 in series [2] is 5.97.
As to `CC(C)C(=O)c1c(Nc2ccc(F)c(F)c2F)[nH]c2c(Cl)ccc(Cl)c2c1=O`, the CC50 in series [1] worked out at 10.9 µM. The compound further gave a pIC50 in series [2] of 6.78.
Take `COc1cccc(Nc2[nH]c3c(F)cc(F)cc3c(=O)c2C(C)=O)c1`: in [1], the cytotoxic concentration (CC50) is more than 25 µM. Moreover, the pIC50 in series [2] was less than 4.60.
Turning to `CC(=O)c1c(Nc2ccc(F)cc2F)[nH]c2c(Cl)cc(Cl)c(Cl)c2c1=O`, the CC50 in series [1] is more than 25 µM. The pIC50 in series [2] is 6.54.
With `CC(C)C(=O)c1c(Nc2ccc(F)c(F)c2F)[nH]c2c(Cl)cc(Cl)c(Cl)c2c1=O`, in [1], the CC50 is 6.4 µM. In addition, the negative-log IC50 (pIC50) in [2] is 7.00.
The like results for `CC(=O)c1c(Nc2ccc(F)cc2F)[nH]c2c([N+](=O)[O-])cc(Cl)cc2c1=O` were, in that order, more than 25 µM and 5.94.
Take `COc1ccc(CNc2[nH]c3c(F)cc(F)cc3c(=O)c2C(C)=O)cc1`: the CC50 in [1] is more than 25 µM. Also, the negative-log IC50 (pIC50) in series [2] was less than 4.60.
`CC(=O)c1c(NC(C)C)[nH]c2c(C)cc(C)cc2c1=O`: the pIC50 in series [2] is less than 4.60.
